Fh CTSL1 inh = cathepsin L1 inhibition, PFM18AAP counter-screen | recombinant F. hepatica cathepsin L1, Z-Leu-Arg-MCA fluorescence | inhibition, % at 5.96 µM | 300,000 compounds, 0.49% hits;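 active means inhibition above the mean of all tested compounds plus 3 SD, set per screening campaign, cut at about 17% in these data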
core dimer inh = blocks dimerization of HCV core protein. TR-FRET GST/Flag-core106 dimerization, 1536-well. inhibition, % at 5 µM. AID 1899. 300,000 compounds, 0.33% hits;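 active means inhibition above the mean of all tested compounds plus 3 SD, set per screening campaign, cut at about 45% in these data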
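Assay system: GST-tagged and Flag-tagged HCV core protein residues 1-106 / Times: compound-protein-antibody incubation 4 h at 22.5 °C / Signal: time-resolved FRET, ex 340 nm, em 617 and 671 nm / Evaluation: % inhibition based on acceptor/donor emission ratio / Benchmarks: wells lacking GST-core106 and wells with excess unlabelled core106 / Repeats: singlicate, one well per compound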
PP1 counter = counter-screen for PP5 inhibitors: inhibitors of human PP1-alpha; P62136; purified PP1alpha, OMFP fluorescence; inhibition, % at 6.7 µM; 320,000 compounds, 0.9% hits;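 active means inhibition above the mean inhibition of all tested compounds plus 3 SD, computed separately for each screening campaign, cut at about 15% in these data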
Target sequence (P62136 whole entry, looked up): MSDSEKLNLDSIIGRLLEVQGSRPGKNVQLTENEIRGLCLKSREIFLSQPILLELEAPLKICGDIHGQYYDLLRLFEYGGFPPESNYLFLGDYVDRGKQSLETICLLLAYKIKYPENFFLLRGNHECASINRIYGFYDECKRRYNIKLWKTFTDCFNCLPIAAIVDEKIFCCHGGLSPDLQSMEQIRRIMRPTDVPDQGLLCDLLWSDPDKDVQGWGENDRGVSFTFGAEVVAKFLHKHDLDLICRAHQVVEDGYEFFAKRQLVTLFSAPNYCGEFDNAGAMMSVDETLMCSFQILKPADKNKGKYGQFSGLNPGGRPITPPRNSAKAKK
Myeloid diff MLP = myeloid differentiation induction. 360,000 compounds, 1% hits. calls only at 10 µM. ER-HoxA9 myeloid progenitors, lysozyme-GFP differentiation, flow cytometry. AID 624256;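 active means normalized GFP-positive differentiation at or above the plate's own cutoff, the solvent-only control mean plus 3 SD; inconclusive means no clear call, values can overlap the other calls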;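 further: cells exposed to compound for four days before flow analysis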
PP5 primary = PP5 (human) phosphatase inhibition; purified PP5c, OMFP substrate fluorescence; P53041; inhibition, % at 6.7 µM; 320,000 compounds, 0.18% hits; AID 1987;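 active means inhibition above the campaign's mean inhibition across all tested compounds plus 3 SD, cut at about 9.5% in these data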
NadD block = inhibitors of Staphylococcus aureus NadD; inhibition, % at 20 µM; AID 602399; 360,000 compounds, 0.78% hits; purified NadD enzyme, colorimetric absorbance read-out; in the data active means inhibition above about 26%
Each line names hits and unclear results; the compound was inactive in the other large screens. Most compounds without a hit are left out; they make up all but 3.1% or so of the library.

CCCSc1nnc(NC(=O)CSc2sc3c(O)cc(=O)[nH]c3c2C#N)s1	none (no result: Myeloid diff MLP)
CCC1CSC(Nc2ccc(C(=O)/C=C/c3ccc(OC)c(OC)c3)cc2)=N1 (stereo not given)	Myeloid diff MLP inconclusive
COC(=O)CCC(=O)N1CN2CN(C(=O)CCC(=O)OC)CC([N+](=O)[O-])(C2)C1	Fh CTSL1 inh 18
CC[C@@]1(C(=O)OC)N[C@H](CN(C)C(=O)Nc2ccc(C(F)(F)F)cc2)[C@@H]2C(=O)N(C)C(=O)[C@@H]21	none (no result: Fh CTSL1 inh, core dimer inh, PP1 counter, PP5 primary)
Cc1ccc(Nc2nc(=O)c3cc([N+](=O)[O-])ccc3s2)cc1	core dimer inh 48
NC(=O)c1ccc(SCC(=O)OCC(=O)NC2CCCCCCC2)c([N+](=O)[O-])c1	none (no result: Fh CTSL1 inh, core dimer inh)
O=[N+]([O-])c1cccc(/C=N/Nc2nc(NCc3ccccc3)nc(N3CCOCC3)n2)c1O	PP1 counter 17
C=C1CCN([C@@H](Cc2ccccc2)C(=O)NCc2ccc(Cl)cc2)S(=O)(=O)c2ccccc21	none
CC1(NC(=O)Cc2csc(-c3ccc(Cl)cc3)n2)CCS(=O)(=O)C1 (stereo not given)	none (no result: Fh CTSL1 inh, core dimer inh, PP1 counter, PP5 primary)
COc1ccc(C2CC(c3ccncc3)=NN2c2ccc(S(N)(=O)=O)cc2)cc1 (stereo not given)	Myeloid diff MLP active (no result: Fh CTSL1 inh, core dimer inh, PP1 counter, PP5 primary)
Cc1cc(C)c(S(=O)(=O)/N=C2\C=C(NS(=O)(=O)c3ccccc3)C(=O)c3ccccc32)c(C)c1	NadD block 29.8
Cc1ccc(OCCCCN(C)Cc2ccccc2)c(Br)c1	Myeloid diff MLP active
C/C(=N\Nc1ccccc1Cl)c1ccc(-n2ccnc2)cc1	Myeloid diff MLP active
COc1cnc(N(C)C)nc1Sc1ccc(Cl)cc1	none
Cc1ccc(C)c(NC(=O)CN(C)C(=O)c2cc(-c3cccs3)nn2-c2ccccc2)c1	none
Cc1nc(Nc2cccc(F)c2)c2oc3ccccc3c2n1	Myeloid diff MLP active
CCOc1ccc2nc(NC(=S)N(C)C)sc2c1	Myeloid diff MLP active
Cc1cc2nc3c(nc2cc1C)CCCC3	none
COc1ccccc1/C=C1\SC(=S)N(CCC(=O)NNC(=O)c2ccccc2O)C1=O	NadD block 32
N#Cc1ccc(C(=O)OCC(=O)Nc2cccnc2Cl)cc1	none (no result: Fh CTSL1 inh, core dimer inh)
C(=Cc1c[nH]c2ccccc12)c1ccc2ccccc2n1	Myeloid diff MLP active (no result: Fh CTSL1 inh, core dimer inh, PP1 counter, PP5 primary)
CC(=O)c1c(C)[nH]c(C(=O)CSc2nc3ccccc3c(=O)n2CCCN2CCOCC2)c1C	none
CCOC(=O)[C@]12CCC=C1N(Cc1ccc(Cl)cc1Cl)C(=O)[C@H](CC(=O)NCCCN1CCCC1=O)C2	none (no result: Fh CTSL1 inh, core dimer inh, PP1 counter, PP5 primary)
Cc1cc(C)n2nc(SCCOc3ccc(F)cc3)nc2n1	Myeloid diff MLP active
CCCCc1ccc(NC(=O)CSc2nnc(C)c(=O)n2N)cc1	none
COc1ccccc1NC(=O)COC(=O)/C=C/c1cccs1	none (no result: Fh CTSL1 inh, core dimer inh, PP1 counter, PP5 primary)
Nc1ccc(N2CCOCC2)c2nonc12	Fh CTSL1 inh 32
CN1CCC(N2CCN(C3CN(Cc4ccccc4)S(=O)(=O)C3)CC2)CC1 (stereo not given)	none (no result: Fh CTSL1 inh, core dimer inh, PP1 counter, PP5 primary)
COCCNC(=O)c1cc2c(c(-c3cccc(-c4cc5ccccc5o4)c3)n1)[C@H](CCO)N(S(=O)C(C)(C)C)C2 (stereo not given in full)	none (no result: Fh CTSL1 inh, core dimer inh, PP1 counter, PP5 primary)
COc1ccc(OCCC(=O)OCC(=O)NCc2ccco2)cc1	core dimer inh 85
O=c1[nH]c(=S)c2c(n1-c1ccccc1)CCC2	none
O=C(NN=C1CCN(Cc2ccccc2)CC1)c1cc2ccccc2cc1O	NadD block 42
CCOc1ccc(N(CC(=O)NN=C2CCN(C)CC2)S(=O)(=O)c2ccc(Br)cc2)cc1	none (no result: Fh CTSL1 inh, core dimer inh, PP1 counter, PP5 primary)
S=C1NC2=C(CCCC2=C2SCCS2)C(c2ccccc2)N1 (stereo not given)	core dimer inh 46
O=C(Nc1ccc(N2CCOCC2)c2nonc12)C1CCCC1	none
CNC[C@H](CC1CCCCC1)NC[C@H](Cc1ccccc1)NCCC12CC3CC(CC(C3)C1)C2	PP1 counter 21 (no result: Myeloid diff MLP)
CCc1cc(=O)oc2cc(OCc3ccc(C(=O)O)o3)ccc12	Myeloid diff MLP active
COC(=O)C(Cc1ccccc1)NC(=O)c1ccc(NS(=O)(=O)c2ccc3[nH]c(=O)[nH]c3c2)cc1 (stereo not given)	Myeloid diff MLP inconclusive (no result: Fh CTSL1 inh, core dimer inh)
COc1ccccc1NS(=O)(=O)c1ccc(O)c(C(=O)OCC(=O)N2c3ccccc3CC2C)c1 (stereo not given)	Myeloid diff MLP active
O=c1c2c(nc3cc(-c4ccccc4)[nH]n13)CCS2	none
CC(C(=O)Nc1ccccc1)N(C)Cc1cccs1 (stereo not given)	none

Screening data: PubChem, several laboratories
